Results on one molecule are retold here after ChEMBL document CHEMBL2380254, “Optimization of tocotrienols as antiproliferative and antimigratory leads” (Eur J Med Chem, 2013).

One experiment has as its system K562. The experiment can be described thus: Growth inhibition of human K562 cells assessed as cell growth at 10 uM after 48 hrs by sulforhodamine B assay. The class given is functional. To be noted: K562, 48 h, read-out: Activity. The method in brief:
(§1)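 NCI-60 single-dose screen at 10 µM: cells in RPMI 1640 with 5% FBS, preincubated 24 h, then exposed 48 h at 37 °C. TCA fixation (16% final for suspension cells), SRB staining, absorbance 515 nm. Percent growth relative to time-zero and untreated control plates; negative values indicate cell kill.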
In general terms: Sulforhodamine B stains cellular protein and so reports cell mass.

For the next experiment, the system named is UACC-62. Description: Growth inhibition of human UACC62 cells after 48 hrs by sulforhodamine B assay. The class given is functional. Particulars: UACC-62, 48 h. The method in brief:
(§2)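 NCI-60 five-dose screen. Cells were grown in RPMI 1640 with 5% FBS and 2 mM L-glutamine, plated at 5000–40,000 cells/well and incubated 24 h before dosing, with T0 plates TCA-fixed. DMSO stocks were diluted to doses of […] and exposed 48 h at 37 °C, 5% CO2. Cells were fixed with cold TCA (final 10%, 60 min, 4 °C), stained with 0.4% SRB in 1% acetic acid for 10 min, solubilized in 10 mM trizma base and read at 515 nm. GI50 is where 100×(T−T0)/(C−T0)=50.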

In a further experiment the test system is COLO 205. The experiment can be described thus: Growth inhibition of human COLO205 cells assessed as cell growth at 10 uM after 48 hrs by sulforhodamine B assay. To be noted: COLO 205, 48 h, read-out: Activity. Format: functional. The method in brief:
as §1

The test system of experiment [1] is MDA-MB-231. The experiment can be described thus: Growth inhibition of human MDA-MB-231 cells assessed as cell growth at 10 uM after 48 hrs by sulforhodamine B assay. Format: functional. To be noted: MDA-MB-231, 48 h, read-out: Activity. The method in brief: (§3)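 Single-dose NCI-60 screen: adherent cells in RPMI 1640 with 5% FBS were exposed to 10 µM for 48 h at 37 °C after a 24 h preincubation. They were fixed in situ with cold TCA (10% final), stained with 0.4% SRB in 1% acetic acid, solubilized in 10 mM Tris base, and read at 515 nm. Percent growth was taken relative to time-zero and control plates.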

For a further experiment, the system named is HT-29. The experiment can be described thus: Growth inhibition of human HT-29 cells assessed as cell growth at 10 uM after 48 hrs by sulforhodamine B assay. Format: functional. To be noted: HT-29, 48 h, read-out: Activity. The method in brief: as §1
The test system of a further experiment is SF-295. The experiment can be described thus: Growth inhibition of human SF295 cells assessed as cell growth at 10 uM after 48 hrs by sulforhodamine B assay. Particulars: SF-295, 48 h, read-out: Activity. Format: functional. The method in brief:
as §3

A further experiment concerns TK-10. The experiment can be described thus: Growth inhibition of human TK10 cells assessed as cell growth at 10 uM after 48 hrs by sulforhodamine B assay. The class given is functional. To be noted: TK-10, 48 h, read-out: Activity. The method in brief:
(§4)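 Single-dose NCI-60 test at 10 µM. Cells were grown in RPMI 1640 with 5% FBS and 2 mM L-glutamine, preincubated 24 h, with T0 plates TCA-fixed. Exposure was 48 h at 37 °C, 5% CO2. Cells were fixed with cold TCA (final 10%, 4 °C, 60 min), stained with SRB and read at 515 nm. Percent growth was taken relative to T0 and untreated control; negative values denote cell kill.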

A further experiment has as its system RXF 393. Description: Growth inhibition of human RXF393 cells assessed as cell growth at 10 uM after 48 hrs by sulforhodamine B assay. The class given is functional. To be noted: RXF 393, 48 h, read-out: Activity. The method in brief: as §3
Experiment [2] in a line: Growth inhibition of human HCC2998 cells after 48 hrs by sulforhodamine B assay. The class given is functional. Particulars: HCC 2998, 48 h. The method in brief:
(§5)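 NCI-60 screen: cells in RPMI 1640 with 5% FBS and 2 mM glutamine, 5000–40,000 cells/well, preincubated 24 h. Five concentrations (10-fold dilutions; 100 to 0.001 µM) applied for 48 h at 37 °C. TCA fixation, SRB stain, absorbance at 515 nm. Time-zero plates included; GI50 where 100×(T−T0)/(C−T0)=50.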

Another experiment relates to SN12C. The experiment can be described thus: Growth inhibition of human SN12C cells assessed as cell growth at 10 uM after 48 hrs by sulforhodamine B assay. Format: functional. To be noted: read-out: Activity. The method, boiled down: as §4
The test system of a further experiment is M14. Description: Growth inhibition of human M14 cells after 48 hrs by sulforhodamine B assay. Format: functional. To be noted: M14, 48 h. The method, boiled down: as §5
The subject of a further experiment is HOP-62. Description: Growth inhibition of human HOP62 cells assessed as cell growth at 10 uM after 48 hrs by sulforhodamine B assay. Format: functional. Particulars: HOP-62, 48 h, read-out: Activity. The method, boiled down: as §1
Experiment [3] can be described thus: Growth inhibition of human EKVX cells assessed as cell growth at 10 uM after 48 hrs by sulforhodamine B assay. Format: functional. Particulars: read-out: Activity. The method in brief:
as §1

Another experiment deals with SK-OV-3. The experiment can be described thus: Growth inhibition of human SKOV3 cells after 48 hrs by sulforhodamine B assay. To be noted: SK-OV-3, 48 h. The class given is functional. The method, boiled down:
as §2

A short description of experiment [4]: Antiproliferative activity against mouse +SA cells by MTT assay. To be noted: +SA cell. Format: functional, cell-based. The method in brief:
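Mouse +SA mammary epithelial cells in serum-free DMEM/F12 with BSA, transferrin, insulin and EGF. Compounds from DMSO stock conjugated to BSA (overnight, 37 °C); 0–40 µM, final DMSO <0.1%. MTT 0.42 mg/mL for 4 h at 37 °C, isopropanol solubilization, OD 570 nm. Cell number from a standard curve; IC50 by non-linear regression.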

The test system of a further experiment is MCF7. Description: Growth inhibition of human MCF7 cells assessed as cell growth at 10 uM after 48 hrs by sulforhodamine B assay. Particulars: MCF7, 48 h, read-out: Activity. The class given is functional. The method, boiled down: as §3
The test system of the next experiment is CCRF-CEM. The experiment can be described thus: Growth inhibition of human CCRF-CEM cells after 48 hrs by sulforhodamine B assay. Format: functional. The method, boiled down: as §5
The test system of experiment [5] is MDA-MB-231. The experiment can be described thus: Antiproliferative activity against human MDA-MB-231 cells by MTT assay. Format: functional, cell-based. The method in brief: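 Cells plated at 8 × 10^3/well (MDA-MB-231) or 10^4/well (MCF7) in 96-well plates. Compounds fed in media with 5% FBS (MDA-MB-231) or 1% FBS (MCF7). MTT read-out of viable cells.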
(Formazan colour is commonly taken as a measure of viable cells.)

The test system of the next experiment is HCT-15. The experiment can be described thus: Growth inhibition of human HCT15 cells after 48 hrs by sulforhodamine B assay. Format: functional. To be noted: HCT-15, 48 h. The method in brief:
as §5

In the next experiment the test system is OVCAR-3. The experiment can be described thus: Growth inhibition of human OVCAR3 cells after 48 hrs by sulforhodamine B assay. The class given is functional. Particulars: OVCAR-3, 48 h. The method, boiled down:
(§6)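 NCI-60 panel cells grown in RPMI 1640 with 5% FBS and 2 mM L-glutamine, seeded at 5000–40,000 cells/well and preincubated 24 h. Five 10-fold dilutions (0.001–100 µM) from DMSO stocks were added for 48 h at 37 °C. Adherent cells were fixed with cold TCA (10% final) for 60 min at 4 °C, stained with 0.4% SRB, and read at 515 nm. GI50 was set where 100×(T−T0)/(C−T0)=50.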

A further experiment concerns SK-MEL-5. The experiment can be described thus: Growth inhibition of human SK-MEL-5 cells assessed as cell growth at 10 uM after 48 hrs by sulforhodamine B assay. The class given is functional. To be noted: SK-MEL-5, 48 h, read-out: Activity. The method, boiled down:
as §3

The test system of another experiment is T47D. Description: Growth inhibition of human T47D cells assessed as cell growth at 10 uM after 48 hrs by sulforhodamine B assay. Format: functional. To be noted: read-out: Activity. The method, boiled down: as §4
For the next experiment, the system named is NCI-H23. Description: Growth inhibition of human NCI-H23 cells after 48 hrs by sulforhodamine B assay. The class given is functional. To be noted: NCI-H23, 48 h. The method in brief:
as §6

Experiment [6] relates to MDA-MB-231. The experiment can be described thus: Growth inhibition of human MDA-MB-231 cells after 48 hrs by sulforhodamine B assay. Format: functional. Particulars: MDA-MB-231, 48 h. The method, boiled down:
as §6

Bounds are passed on as bounds.

For `CC(C)=CCC/C(C)=C/CC/C(C)=C/CC[C@]1(C)CCc2c3c(cc(C)c2O1)OCN(CCCO)C3`, the growth at 10 µM in the experiment with K562 was -33.4%; in the experiment with COLO 205 it was -92.5%; in the experiment with MDA-MB-231 [1], 10.6%; with HT-29, -76.7%; in the experiment with SF-295 it was 74%; in the experiment with TK-10 it was 75.9%. Also, the growth at 10 µM with RXF 393 is -90.5%; in the experiment on SN12C, 11.7%; with HOP-62, -76.3%; in experiment [3], 82.7%; in the experiment on MCF7, -94.2%; with SK-MEL-5, 57.5%. In addition, the growth at 10 µM in the experiment with T47D is -22.1%. The GI50 in the experiment on UACC-62 was determined as 1810 nM; in experiment [2] it was 1740 nM; in the experiment with M14, 1920 nM; with SK-OV-3, 1980 nM; with CCRF-CEM, 2590 nM; in the experiment on HCT-15 it was 1970 nM. Moreover, the results for the GI50 in the experiment with OVCAR-3, with NCI-H23 and in the experiment on MDA-MB-231 [6] were 2110 nM, 1880 nM and 1630 nM, respectively. In addition, the half-inhibitory concentration (IC50) in [4] is 1800 nM; in the experiment on MDA-MB-231 [5] it was above 10 µM.

Usually GI50 stands for the concentration that inhibits growth by half. The low end stands for more potent growth inhibition, the high end for less potent growth inhibition. As usually defined, the IC50 is the midpoint of a concentration-inhibition curve. Low readings indicate greater potency in that assay, high ones weaker potency in that assay.
